Data as given in ChEMBL document CHEMBL4020814, “Synthesis, Binding Mode, and Antihyperglycemic Activity of Potent and Selective (5-Imidazol-2-yl-4-phenylpyrimidin-2-yl)[2-(2-pyridylamino)ethyl]amine Inhibitors of Glycogen Synthase Kinase 3” (J Med Chem, 2017).

Legend:
Rattus norvegicus [1] = test: Effect on plasma insulin level in lean ZDF fa/fa rat at 30 mg/kg dosed at 4.5 and 0.5 hrs prior to oral glucose challenge measured at 25 mins (reference value: 0.4 +/- 0.1 ng/ml); format: ADME, organism-based; conditions: in vivo
Rattus norvegicus [2] = test: Toxicity in diabetic ZDF rat assessed as increase in beta-catenin mRNA levels in adipose tissue administered at 130 mg/kg/day infused over 20 hrs; format: organism-based; conditions: in vivo
[3] = AUC in po dosed diabetic ZDF rat; format: ADME, organism-based; conditions: in vivo
Rattus norvegicus [4] = test: Toxicity in diabetic ZDF rat assessed as increase in cyclin D1 mRNA levels in adipose tissue administered at 130 mg/kg/day infused over 20 hrs; format: organism-based; conditions: in vivo
Rattus norvegicus [5] = test: Toxicity in diabetic ZDF rat assessed as increase in cyclin D1 mRNA levels in colon administered at 130 mg/kg/day infused over 20 hrs; format: organism-based; conditions: in vivo
Rattus norvegicus [6] = test: Reduction in plasma insulin level in diabetic ZDF fa/fa rat at 30 mg/kg, po administered as single dose measured after 60 mins; format: ADME, organism-based; conditions: in vivo, 1 h
How it was run: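 Twelve-week-old male ZDF (fa/fa) rats with fasted basal glucose of 500–550 mg/dL, food removed 3–4 h before dosing. A single oral dose was given with vehicle 15% captisol. Plasma glucose and insulin were measured from serial tail-snip bleeds, n = 8/group, mean ± SEM.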

[7] = Volume of distribution at steady state in iv dosed diabetic ZDF rat; format: ADME, organism-based; conditions: in vivo, read-out: Vdss
How it was run: (§1)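 ZDF (fa/fa) rats dosed intravenously; clearance and steady-state volume of distribution derived from plasma concentration–time data.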

Rattus norvegicus [8] = test: Toxicity in diabetic ZDF rat assessed as increase in beta-catenin mRNA levels in liver administered at 130 mg/kg/day infused over 20 hrs; format: organism-based; conditions: in vivo
Rattus norvegicus [9] = test: Effect on plasma glucose levels in lean ZDF fa/fa rat administered at 30 mg/kg dosed at 4.5 and 0.5 hrs prior to oral glucose challenge by oral glucose tolerance test; format: ADME, organism-based; conditions: in vivo
Mus musculus [10] = species: Mus musculus; test: Effect on insulin levels in streptozotocin-treated mouse fed with high fat diet; format: ADME; conditions: in vivo
How it was run: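 Mice on a high-fat diet with intermittent streptozotocin were dosed orally at −4.5 and −0.5 h before oral glucose challenge. Post-challenge glucose AUC and insulin were measured.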

[11] = Half life in diabetic ZDF fa/fa rat at 8 mg/kg administered 4.5 and 0.5 hrs prior to oral glucose challenge; format: ADME, organism-based; conditions: in vivo
[12] = Half life in po dosed diabetic ZDF rat; format: ADME, organism-based; conditions: in vivo
Mus musculus [13] = test: Effect on urine glucose levels in diabetic db/db mouse administered orally at 4.5 and 0.5 hrs prior to oral glucose challenge; format: ADME; conditions: in vivo
Rattus norvegicus [14] = test: Effect on plasma insulin level in diabetic ZDF fa/fa rat assessed as plasma insulin levels at 5 mg/kg, iv prime dose with continuous infusion at 64 ug/kg/min for 4 days (reference value: 3.9 +/- 0.6 ng/ml); format: ADME, organism-based; conditions: in vivo, 96 h
Rattus norvegicus [15] = test: Toxicity in diabetic ZDF rat assessed as increase in cyclin D1 mRNA levels in brain administered at 130 mg/kg/day infused over 20 hrs; format: organism-based; conditions: in vivo
Rattus norvegicus [16] = test: Toxicity in diabetic ZDF rat assessed as increase in cyclin D1 mRNA levels in lung administered at 130 mg/kg/day infused over 20 hrs; format: organism-based; conditions: in vivo
Rattus norvegicus [17] = test: Effect on plasma insulin level in lean ZDF fa/fa rat at 30 mg/kg dosed at 4.5 and 0.5 hrs prior to oral glucose challenge measured at 60 mins (reference value: 0.3 +/- 0.1 ng/ml); format: ADME, organism-based; conditions: in vivo, 1 h
[18] = Cmax in po dosed diabetic ZDF rat; format: ADME, organism-based; parameters: route oral; conditions: in vivo
Rattus norvegicus [19] = test: Effect on plasma insulin level in obese ZDF fa/fa rat at 30 mg/kg dosed at 4.5 and 0.5 hrs prior to oral glucose challenge measured at 60 mins (reference value: 7.8 +/- 0.8 ng/ml); format: ADME, organism-based; conditions: in vivo
Rattus norvegicus [20] = test: Toxicity in diabetic ZDF rat assessed as increase in beta-catenin mRNA levels in brain administered at 130 mg/kg/day infused over 20 hrs; format: organism-based; conditions: in vivo
Rattus norvegicus [21] = test: Toxicity in diabetic ZDF rat assessed as increase in cyclin D1 mRNA levels in liver administered at 130 mg/kg/day infused over 20 hrs; format: organism-based; conditions: in vivo
Rattus norvegicus [22] = test: Effect on plasma insulin level in lean ZDF fa/fa rat at 30 mg/kg dosed at 4.5 and 0.5 hrs prior to oral glucose challenge measured at -250 mins (reference value: 0.2 +/- 0.1 ng/ml); format: ADME, organism-based; conditions: in vivo
[23] = Clearance in iv dosed diabetic ZDF rat; format: ADME, organism-based; conditions: in vivo; how it was run: as §1
Rattus norvegicus [24] = test: Toxicity in diabetic ZDF rat assessed as increase in beta-catenin mRNA levels in colon administered at 130 mg/kg/day infused over 20 hrs; format: organism-based; conditions: in vivo
[25] = Oral bioavailability in diabetic ZDF fa/fa rat at 8 mg/kg administered 4.5 and 0.5 hrs prior to oral glucose challenge; format: ADME, organism-based; conditions: in vivo
[26] = Stability in human liver microsomes assessed as half life; format: ADME, microsome
Rattus norvegicus [27] = test: Toxicity in diabetic ZDF rat assessed as increase in beta-catenin mRNA levels in lungs administered at 130 mg/kg/day infused over 20 hrs; format: organism-based; conditions: in vivo
[28] = target: Casein kinase I isoform epsilon (Homo sapiens, UniProt P49674); test: Inhibition of human CK1epsilon using biotin peptide substrate after 1 hr by scintillation counting method
Rattus norvegicus [29] = test: Effect on plasma insulin level in obese ZDF fa/fa rat at 30 mg/kg dosed at 4.5 and 0.5 hrs prior to oral glucose challenge measured at 25 mins (reference value: 8.5 +/- 0.7 ng/ml); format: ADME, organism-based; conditions: in vivo
Rattus norvegicus [30] = test: Effect on plasma insulin level in obese ZDF fa/fa rat at 30 mg/kg dosed at 4.5 and 0.5 hrs prior to oral glucose challenge measured at -250 mins (reference value: 7.2 +/- 0.6 ng/ml); format: ADME, organism-based; conditions: in vivo
Rattus norvegicus [31] = test: Effect on plasma insulin level in obese ZDF fa/fa rat at 30 mg/kg dosed at 4.5 and 0.5 hrs prior to oral glucose challenge measured at -45 mins (reference value: 6.9 +/- 0.3 ng/ml); format: ADME, organism-based; conditions: in vivo
Mus musculus [32] = test: Effect on insulin level in diabetic ob/ob mouse administered at 30 mg/kg, po measured post glucose challenge; format: ADME, organism-based; conditions: in vivo
How it was run: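 ob/ob mice aged 9–10 weeks, 6–8 per group, given an oral glucose tolerance test with oral dosing at −4.5 and −0.5 h (vehicle captisol). Plasma glucose and insulin were measured after the glucose challenge. Values are mean ± SEM.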

Angiopoietin-1 receptor = Angiopoietin-1 receptor (Homo sapiens, UniProt Q02763)
Rattus norvegicus [33] = test: Effect on plasma insulin level in lean ZDF fa/fa rat at 30 mg/kg dosed at 4.5 and 0.5 hrs prior to oral glucose challenge measured at -45 mins (reference value: 0.2 +/- 0.1 ng/ml); format: ADME, organism-based; conditions: in vivo
Mus musculus [34] = test: Effect on insulin level in diabetic db/db mouse at 30 mg/kg administered at 4.5 and 0.5 hrs prior to oral glucose challenge; format: ADME, organism-based; conditions: in vivo
How it was run: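 db/db mice, 6–8 per group, fasted ~6 h (food removed 3 h before prebleed), dosed orally at −4.5 and −0.5 h relative to oral glucose (vehicle 10% captisol). Tail-snip blood glucose was read by glucometer or analyzer; plasma insulin was measured by ELISA.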

[35] = Oral bioavailability in diabetic ZDF rat; format: ADME, organism-based; conditions: in vivo
[36] = Plasma concentration in diabetic db/db mouse at 30 mg/kg administered at 4.5 and 0.5 hrs prior to oral glucose challenge measured 20 mins post second dose; conditions: plasma

Casein kinase I isoform epsilon, sequence (P49674 whole entry, canonical isoform): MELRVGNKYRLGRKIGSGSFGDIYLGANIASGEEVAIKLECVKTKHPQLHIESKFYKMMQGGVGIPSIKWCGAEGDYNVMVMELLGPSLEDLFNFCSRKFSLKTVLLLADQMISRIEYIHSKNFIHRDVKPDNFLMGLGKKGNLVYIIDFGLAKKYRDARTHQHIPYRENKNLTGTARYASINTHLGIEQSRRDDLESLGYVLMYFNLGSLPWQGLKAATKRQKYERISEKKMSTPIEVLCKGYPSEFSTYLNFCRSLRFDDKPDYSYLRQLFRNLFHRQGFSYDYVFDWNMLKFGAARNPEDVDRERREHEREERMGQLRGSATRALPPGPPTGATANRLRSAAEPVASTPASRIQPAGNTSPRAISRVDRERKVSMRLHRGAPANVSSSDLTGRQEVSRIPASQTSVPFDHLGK
Angiopoietin-1 receptor, sequence (Q02763 whole entry): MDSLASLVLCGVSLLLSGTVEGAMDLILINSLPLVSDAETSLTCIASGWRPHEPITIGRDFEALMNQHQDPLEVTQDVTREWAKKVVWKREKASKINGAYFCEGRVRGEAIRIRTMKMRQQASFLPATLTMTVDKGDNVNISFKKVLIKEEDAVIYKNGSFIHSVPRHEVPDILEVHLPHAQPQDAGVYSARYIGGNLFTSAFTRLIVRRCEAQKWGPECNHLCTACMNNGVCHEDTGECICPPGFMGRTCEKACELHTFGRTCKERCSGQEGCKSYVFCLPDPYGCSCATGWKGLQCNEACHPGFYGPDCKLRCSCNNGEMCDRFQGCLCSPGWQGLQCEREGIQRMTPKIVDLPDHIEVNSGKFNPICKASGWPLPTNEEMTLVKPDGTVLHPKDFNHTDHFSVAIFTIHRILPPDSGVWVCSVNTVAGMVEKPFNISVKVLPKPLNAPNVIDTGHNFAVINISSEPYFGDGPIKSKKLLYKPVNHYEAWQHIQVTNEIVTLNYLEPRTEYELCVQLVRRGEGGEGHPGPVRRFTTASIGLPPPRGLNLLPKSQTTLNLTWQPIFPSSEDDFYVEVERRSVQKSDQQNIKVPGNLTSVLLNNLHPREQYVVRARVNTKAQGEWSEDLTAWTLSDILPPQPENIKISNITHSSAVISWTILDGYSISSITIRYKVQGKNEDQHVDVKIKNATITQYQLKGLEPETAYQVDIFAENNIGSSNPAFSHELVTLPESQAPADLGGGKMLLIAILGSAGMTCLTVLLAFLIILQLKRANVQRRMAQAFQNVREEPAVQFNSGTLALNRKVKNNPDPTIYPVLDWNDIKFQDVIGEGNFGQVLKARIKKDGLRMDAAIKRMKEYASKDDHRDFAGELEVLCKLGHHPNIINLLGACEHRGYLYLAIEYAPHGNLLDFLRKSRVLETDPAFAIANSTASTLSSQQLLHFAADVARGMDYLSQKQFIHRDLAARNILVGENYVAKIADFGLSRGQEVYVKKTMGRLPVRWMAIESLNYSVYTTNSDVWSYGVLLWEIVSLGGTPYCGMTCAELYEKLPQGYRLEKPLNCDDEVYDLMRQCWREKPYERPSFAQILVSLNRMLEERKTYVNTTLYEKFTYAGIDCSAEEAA

Q: With `Cc1c[nH]c(-c2cnc(NCCNc3ccc(C#N)cn3)nc2-c2ccc(Cl)cc2Cl)n1` [LADUVIGLUSIB] as the compound, how does the Activity (Rattus norvegicus [1]) read?
A: 0.6 ng/mL

Q: And the Activity (Rattus norvegicus [2])?
A: Non-Toxic

Q: What about the AUC [3] of the same compound?
A: 1420 ng·h/mL

Q: And the Activity (Rattus norvegicus [4])?
A: Non-Toxic

Q: What about the Activity (Rattus norvegicus [5]) of the same compound?
A: Non-Toxic

Q: What about the Activity (Rattus norvegicus [6]) of the same compound?
A: Toxic

Q: And the Vd [7]?
A: 3.6 L/kg

Q: What about the Activity (Rattus norvegicus [8]) of the same compound?
A: Non-Toxic

Q: What about the Activity (Rattus norvegicus [9]) of the same compound?
A: Non-Toxic

Q: What about the Activity (Mus musculus [10]) of the same compound?
A: Toxic

Q: What about the half-life [11] of the same compound?
A: 1.53 h

Q: What about the half-life [12] of the same compound?
A: 1.53 to 1.63 h

Q: And the Activity (Mus musculus [13])?
A: Non-Toxic

Q: And the Activity (Rattus norvegicus [14])?
A: 3.1 ng/mL

Q: And the Activity (Rattus norvegicus [15])?
A: Non-Toxic

Q: What about the Activity (Rattus norvegicus [16]) of the same compound?
A: Non-Toxic

Q: What about the Activity (Rattus norvegicus [17]) of the same compound?
A: 0.4 ng/mL

Q: And the Cmax [18]?
A: 400 ng/mL

Q: And the Activity (Rattus norvegicus [19])?
A: 5.2 ng/mL

Q: And the Activity (Rattus norvegicus [20])?
A: Non-Toxic

Q: And the Activity (Rattus norvegicus [21])?
A: Non-Toxic

Q: And the Activity (Rattus norvegicus [22])?
A: 0.3 ng/mL

Q: And the clearance [23]?
A: 43 mL/min/kg

Q: And the Activity (Rattus norvegicus [24])?
A: Non-Toxic

Q: What about the bioavailability [25] of the same compound?
A: 36%

Q: What about the half-life [26] of the same compound?
A: 1.82 h

Q: And the Activity (Rattus norvegicus [27])?
A: Non-Toxic

Q: And the IC50 [28]?
A: > 5 µM

Q: What about the Activity (Rattus norvegicus [29]) of the same compound?
A: 4.8 ng/mL

Q: And the Activity (Rattus norvegicus [30])?
A: 6.3 ng/mL

Q: What about the Activity (Rattus norvegicus [31]) of the same compound?
A: 5.3 ng/mL

Q: And the Activity (Mus musculus [32])?
A: Toxic

Q: And the IC50 (Angiopoietin-1 receptor)?
A: > 5 µM

Q: And the Activity (Rattus norvegicus [33])?
A: 0.3 ng/mL

Q: And the Activity (Mus musculus [34])?
A: Non-Toxic

Q: And the bioavailability [35]?
A: 36 to 43%

Q: And the concentration at 20 min [36]?
A: 15000 ng/mL
